# Bioassay records deposited in PubChem BioAssay by SRMLSC.
# HUVEC inhibit: inhibitors of HUVEC proliferation, primary screen, cell-based, 384-well; CellTiter-Glo luminescence, 72 h; stronger effect = lower value; 86,000 tested, 1.1% active; AID 648, 2007; viability, % at 10 µM (by protocol);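 active = viability at or below 30%; inactive = viability above 30%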;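 note: 100% = median luminescence of DMSO-only cell control wells on each plate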
# H69AR inhibit: proliferation blockers of H69AR lung cancer cells, primary screen, cell-based, human, 86K library; 85,000 tested, 6% active; H69AR lung tumor viability, ATP luminescence, 72 h; stronger effect = lower value; viability, % at 10 µM; AID 598, 2007;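 active = viability at or below 40%; inactive = viability above 40%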;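 note: multidrug resistant small cell line overexpressing MRP-1 efflux transporter; 100% = mean luminescence of untreated control wells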
# HCT116 bCat-KO: primary screen for growth suppressors in beta-catenin knockout HCT116 cells (colon tumor, human). HCT116 beta-catenin knockout viability, CellTiter-Glo, 60 h; stronger effect = lower value. viability, % at 10 µM. 140,000 tested, 1.5% active. AID 818, 2007;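 active = viability at or under a set limit, the compound median less 4 SD, cut at about 6% in these data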;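 note: 0% = Hyamine 1622 control at 20 µM and 100% = untreated cell control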
# Lung fibro prol: antiproliferative effect on LL 47 fibroblasts – human, LL 47 cells, CellTiter-Glo luminescence, primary screen; LL 47 human lung fibroblast viability, ATP luminescence; stronger effect = lower value; viability, % at 10 µM; 85,000 tested, 1.1% active; AID 719, 2007;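 active = viability at or below 50% in the single dose screen; inactive = viability above 50%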;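 note: compound exposure lasted 72 h before the ATP readout; 100% = median luminescence of untreated cell-only wells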
#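 Test system: LL 47 human lung fibroblasts; Quantity: 1,150 cells/well; Buffer or medium: IMEM plus 15% FBS; Dosing: tenfold compound dosing solution, DMSO at 0.1%; Timing: overnight cell rest, 72 h compound treatment at 37 °C; Detection: ATP-based CellTiter-Glo luminescent readout; Read-out basis: viability percentage against median untreated-cell control; Controls: cell-only wells, no compound.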
# HCT116 PTEN-null: growth suppression of PTEN-null HCT116, primary screen, cell-based, CellTiter-Glo | HCT116 PTEN-null viability, 60 h; stronger effect = lower value | viability, % at 10 µM | 140,000 tested, 1.2% active;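 active = viability at or below a set limit, 4 SD under the median of all tested compounds, cut at about 3.7% in these data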;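 note: PTEN knockout HCT116 line with beta catenin targeted HCT116 as companion control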
# * hit, by the source's call; nt = not tested or not shown. Many of the other results were omitted from the sample, so hits are more common in it than they were.
SMILES,HUVEC inhibit,H69AR inhibit,HCT116 bCat-KO,Lung fibro prol,HCT116 PTEN-null
Cn1c(=O)c2c(SCC(=O)N3CCCc4ccccc43)nc(CC(C)(C)C)nc2n(C)c1=O,89,30*,4.8*,80,4
Cc1ccc(C(NC(=O)N2CCOCC2)=C(Cl)Cl)cc1F,103,8.7*,3.4*,92,1.4*
COc1ccc(OC)c(-c2cc(C3CCN(c4cc(Cl)nc(N)n4)CC3)[nH]n2)c1,nt,nt,1.7*,nt,2.5*
Clc1ccc2c(N/N=C/c3ccc(Br)cc3)ccnc2c1,nt,nt,1.5*,nt,1.3*
O=C(CCn1c(=O)c2ccccc2n(Cc2cc(=O)n3ccccc3n2)c1=O)NCc1ccco1,106,91,87,97,93
Cc1ccccc1-c1cc(C(=O)Nc2sc(C)c(C)c2C(N)=O)c2ccccc2n1,nt,nt,65,nt,53
Cc1cc(C(C#N)c2cccc(Cl)c2)n2ncnc2n1 (stereo not given),102,104,89,102,93
CCc1ccc(N(CC(=O)Nc2ccc(OC)cc2OC)S(C)(=O)=O)cc1,106,84,102,100,97
CC1CCN(c2c(NCC3CCC(C(=O)NCc4ccccc4Cl)CC3)c(=O)c2=O)CC1 (stereo not given),nt,nt,91,nt,92
O=C1COc2ccccc2N1Cc1ccccc1Cl,96,80,88,92,83
Cc1c(C(=O)NC2CC2)oc2ccc(S(=O)(=O)N3CCCCCC3)cc12,104,59,72,89,76
CCCCNC1=C(Br)C(=O)CC(C)(C)C1,97,99,102,102,102
OC(CNc1nc2ccccc2s1)c1ccccc1 (stereo not given),114,88,96,106,100
N#Cc1cnn(-c2ncnc3sc(-c4ccccc4)cc23)c1N,74,36*,88,96,89
CC1CCCCN1C(=O)Cn1c(=O)n(CCC(=O)NCc2ccco2)c(=O)c2sccc21 (stereo not given),nt,nt,96,nt,95
O=C(Nc1ccc(F)cc1)Nc1nnc(-c2ccncc2)s1,nt,nt,32,nt,20
CCOc1cc2nc(-c3ccc(OC)c(OC)c3)nc(N3CC(C)OC(C)C3)c2cc1OC (stereo not given),nt,nt,91,nt,88
COc1ccccc1-n1c(CNC(=O)c2ccco2)nnc1SCC(=O)Nc1nccs1,71,33*,86,95,84
Oc1c(CN2CCc3ccccc3C2)cc(Cl)c2cccnc12,5.9*,2.0*,2.9*,14*,3.0*
O=C(Nc1nc2ccc(S(=O)(=O)N3CCCC3)cc2s1)c1ccco1,nt,nt,105,nt,106
c1ccc(-c2ccccc2-c2nc(-c3cccnc3)no2)cc1,76,76,97,95,85
Cc1cccc(Nc2nc(N)c([N+](=O)[O-])c(N3CC(C)CC(C)C3)n2)c1 (stereo not given),nt,nt,1.4*,nt,1.8*
CC(=O)c1ccc(NC(=O)Nc2cccc(Cl)c2)cc1,68,5.0*,61,99,50
O=C(CS(=O)c1ccc(C(F)(F)F)cc1[N+](=O)[O-])Oc1ccccc1 (stereo not given),25*,3.1*,90,44*,84
Cc1ccc2nc(-c3ccc(NC(=O)CSc4ccccc4)cc3)[nH]c2c1,nt,nt,3.2*,nt,8
SMILES,HUVEC inhibit,H69AR inhibit,HCT116 bCat-KO,Lung fibro prol,HCT116 PTEN-null
CCN(CC)C(=S)SSC(=S)N(CC)CC,nt,nt,1.1*,nt,0.9*
COC(=O)c1cccc(Cn2c(Cl)c(/C=N/NC(=O)c3ccccc3Cl)sc2=O)c1,79,31*,90,97,78
Cc1c(C(=O)NC2CCCc3ccccc32)oc2ccc(S(=O)(=O)N3CCOCC3)cc12 (stereo not given),68,38*,75,80,72
O=C(NCc1ccco1)C1CCN(C(=O)c2cc3sccc3n2Cc2ccc(Cl)cc2)CC1,88,65,5.7*,89,5
CS(=O)c1nc(-c2ccc(Br)cc2)cc(-c2ccccc2)c1C#N (stereo not given),9.9*,1.5*,1.8*,6.6*,1.8*
CN(C)c1ccc(/C=N/N2C(=N)N(c3ccccc3)C(=S)C2=Nc2ccccc2)cc1,68,16*,nt,93,nt
CCCC/C(O)=C1\C(=O)CC(C)(C)CC1=Nc1ccccc1OC,107,33*,82,93,81
CCOC(=O)N1CCC(c2cc(=O)n3[nH]c(C)c(-c4ccc(F)cc4)c3n2)CC1,6.4*,96,25,84,46
COc1ccc(/C=C/C(=O)O)cc1OC,nt,nt,94,nt,103
CC(C)[C@H](NC(=O)c1cccc(S(=O)(=O)N2CCOCC2)c1)C(=O)Nc1nc2ccccc2s1,nt,nt,75,nt,80
Cc1cc(-n2c(SCC(=O)NCc3cccs3)nc3n[nH]c(C)c3c2=N)ccc1Cl,45,24*,60,85,nt
Oc1[nH]c2ccccc2c1C=Nc1ccc2c(c1)OCO2,nt,nt,77,nt,81
Cc1ccc(C)c(N2CCN(C(=O)Cc3cn(C)c4ccccc34)CC2)c1,82,69,84,97,84
COc1ccccc1Cn1c(/C=C/c2ccccc2)nc2ccccc21,nt,nt,61,nt,59
CCCN(CCC)C(=O)c1cc(-c2ccc3c(c2)OCO3)nc2ccccc12,78,52,62,93,53
CN1CC=C2C(C#N)=C(N)C(C#N)(C#N)[C@H](c3ccoc3)[C@H]2C1,104,56,76,95,69
COc1cc(C(=O)O/N=C2\C=CC(=O)C(C)=C2)cc(OC)c1OC,nt,nt,1.5*,nt,1.4*
Cc1nc2cc(N3CCCCC3)c(NC(=O)c3cccnc3)cc2c(=O)n1Cc1ccccc1,72,33*,103,38*,102
COc1ccc(NS(=O)(=O)c2ccc3c(c2)oc(=O)n3C)c(OC)c1,97,94,89,93,93
CC(C)(C)c1ccccc1NC(=O)c1ccco1,87,97,90,91,104
Cn1c(COc2ccc(Cl)cc2)nnc1SCC(=O)Nc1ccc2c(c1)CCC2,nt,nt,83,nt,95
Cn1c(SCC(=O)Nc2cccc(Br)c2)nnc1-c1cc2ccccc2o1,92,97,2.6*,57,2.2*
COc1ccc(-n2nnnc2Sc2ccc(S(=O)(=O)N3CCOCC3)cn2)cc1,93,66,nt,98,nt
CC(C)Cn1c(=O)c(C(=O)N/N=C/c2cccc(F)c2)c(O)c2ccccc21,nt,nt,67,nt,60
COCCN(CCOC)S(=O)(=O)c1ccc(C(=O)Nc2nnc(C)o2)cc1,nt,nt,93,nt,102
COc1ccc(CN2CCn3ncc(C(=O)Nc4cc(C)cc(C)c4)c3C2=O)cc1,10*,50,78,81,78
C=C(C)COc1ccc(-c2n[nH]c(C)c2-c2ccc(Br)cc2)c(O)c1,3.8*,6.6*,21,32*,30
CCOc1ccc(-c2[nH]ncc2Oc2ccccc2OCC)c(O)c1,76,12*,65,71,61
CCn1cc(SCC(=O)N2CCc3ccccc32)c2ccccc21,92,77,86,96,74
